The text below walks through data of ChEMBL document CHEMBL1671618, “Functional cloning and characterization of the multidrug efflux pumps NorM from Neisseria gonorrhoeae and YdhE from Escherichia coli” (Antimicrob Agents Chemother, 2008).

Test [1] addresses T1, Multidrug resistance protein MdtK (Escherichia coli (strain K12), UniProt P37340).
T1 sequence (P37340 whole entry): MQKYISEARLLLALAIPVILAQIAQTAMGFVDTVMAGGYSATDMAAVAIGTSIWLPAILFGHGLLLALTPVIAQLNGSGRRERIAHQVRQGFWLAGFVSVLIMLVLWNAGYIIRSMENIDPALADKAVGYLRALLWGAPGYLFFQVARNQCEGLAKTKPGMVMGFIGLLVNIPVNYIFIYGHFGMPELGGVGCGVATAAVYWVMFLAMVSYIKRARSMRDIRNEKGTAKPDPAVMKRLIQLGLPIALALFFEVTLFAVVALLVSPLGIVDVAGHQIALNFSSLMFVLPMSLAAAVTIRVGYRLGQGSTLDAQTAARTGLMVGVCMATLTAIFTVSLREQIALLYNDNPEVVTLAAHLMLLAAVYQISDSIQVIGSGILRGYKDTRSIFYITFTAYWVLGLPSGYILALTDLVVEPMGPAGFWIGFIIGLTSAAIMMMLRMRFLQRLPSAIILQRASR
The experiment in a line: Binding affinity to Escherichia coli K-12 multidrug efflux protein YdhE […] in presence of 0.02% DDM surfactant by fluorescence polarization assay. (Polarisation of emitted light reports the rotation of a fluorescent probe.)

The nature of test [2]: Binding affinity to Neisseria gonorrhoeae FA19 multidrug efflux protein NorM expressed in Escherichia coli AG100AX in presence of 0.02% DDM surfactant by fluorescence polarization assay.
Test [3] can be described thus: Binding affinity to Neisseria gonorrhoeae FA19 multidrug efflux protein NorM […] using Scatchard plot in presence of 0.02% DDM surfactant by fluorescence polarization assay.
In test [4] the test system is Escherichia coli. The experiment in a line: Antimicrobial activity against AcrAB-deficient Escherichia coli AG100AX harboring pBADomeganorM plasmid containing Neisseria gonorrhoeae multidrug efflux pump NorM after 18 to 24 hrs by two fold dilution method. The format is functional.
The target in test [5] is T2, Multidrug efflux pump subunit AcrB (Escherichia coli (strain K12), UniProt P31224).
T2 sequence (P31224 whole entry): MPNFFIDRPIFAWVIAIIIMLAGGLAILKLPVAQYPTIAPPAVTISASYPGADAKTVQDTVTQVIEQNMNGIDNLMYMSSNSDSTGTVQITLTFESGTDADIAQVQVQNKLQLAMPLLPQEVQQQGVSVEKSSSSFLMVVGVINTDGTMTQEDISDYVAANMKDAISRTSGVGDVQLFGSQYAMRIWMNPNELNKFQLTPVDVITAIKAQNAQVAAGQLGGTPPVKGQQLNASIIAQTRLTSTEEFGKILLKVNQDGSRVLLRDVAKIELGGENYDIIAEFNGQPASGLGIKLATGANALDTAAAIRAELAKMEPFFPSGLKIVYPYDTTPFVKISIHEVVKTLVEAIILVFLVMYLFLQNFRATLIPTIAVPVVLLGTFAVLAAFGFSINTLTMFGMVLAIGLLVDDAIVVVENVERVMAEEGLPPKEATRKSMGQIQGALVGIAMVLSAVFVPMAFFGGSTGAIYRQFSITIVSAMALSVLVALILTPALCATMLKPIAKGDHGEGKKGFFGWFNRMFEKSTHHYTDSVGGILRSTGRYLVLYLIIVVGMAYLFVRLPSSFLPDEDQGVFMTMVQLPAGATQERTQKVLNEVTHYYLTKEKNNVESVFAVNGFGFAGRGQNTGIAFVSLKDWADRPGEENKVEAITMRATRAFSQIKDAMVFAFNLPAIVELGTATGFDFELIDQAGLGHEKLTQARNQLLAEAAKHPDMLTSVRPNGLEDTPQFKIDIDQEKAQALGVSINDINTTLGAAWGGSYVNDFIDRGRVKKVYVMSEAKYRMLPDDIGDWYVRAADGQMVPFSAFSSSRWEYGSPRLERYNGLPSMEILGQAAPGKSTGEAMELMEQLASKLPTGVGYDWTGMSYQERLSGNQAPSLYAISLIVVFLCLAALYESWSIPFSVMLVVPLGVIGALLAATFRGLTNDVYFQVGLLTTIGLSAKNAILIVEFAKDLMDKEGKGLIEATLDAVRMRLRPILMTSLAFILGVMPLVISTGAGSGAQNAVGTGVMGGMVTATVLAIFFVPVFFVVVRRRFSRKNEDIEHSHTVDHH
In words: Binding affinity to Escherichia coli K-12 multidrug efflux protein AcrB at pH 8.4 by equilibrium dialysis method. On the technique in general: In equilibrium dialysis only unbound substance equilibrates across the membrane.

Test [6] deals with Escherichia coli. In words: Antimicrobial activity against AcrAB-deficient Escherichia coli AG100AX harboring pBADomegaydhE plasmid containing Escherichia coli multidrug efflux pump YdhE after 18 to 24 hrs by two fold dilution method. The format is functional.
Test [7] has as its target T1, Multidrug resistance protein MdtK. The experiment in a line: Binding affinity to purified detergent-solubilized Escherichia coli K-12 multidrug efflux protein YdhE by equilibrium dialysis method. The gist of the method: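 YdhE carried a C-terminal His6 tag and was overproduced in E. coli TOP10 by L-arabinose induction. It was solubilized in 1% DDM, then purified by Ni2+-affinity and G-200 sizing in 20 mM HEPES-NaOH pH 7.5 with 0.02% DDM. Purity was >90% by SDS-PAGE. Rhodamine 6G binding was measured by equilibrium dialysis to give the KD and the binding stoichiometry.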

Test [8] in a line: Binding affinity to Neisseria gonorrhoeae FA19 multidrug efflux protein NorM expressed in Escherichia coli AG100AX in presence of => 100 mM NaCl by fluorescence polarization assay. A digest of the protocol: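 NaCl at 100 to 400 mM added to rhodamine 6G (1 μM) binding mixtures with purified His6-NorM in 20 mM HEPES-NaOH pH 7.5, 0.02% DDM.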
In test [9] the test system is Escherichia coli. The experiment in a line: Antimicrobial activity against AcrAB-deficient Escherichia coli AG100AX harboring pBAD plasmid after 18 to 24 hrs by two fold dilution method. The format is functional. The gist of the method:
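Twofold agar dilution on LB agar containing the antimicrobial, inoculum 10⁴ CFU/spot. Growth was scored after 18–24 h at 37°C, and each MIC determination was repeated at least four times.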

Test [10] is described as follows: Binding affinity to Neisseria gonorrhoeae FA19 multidrug efflux protein NorM expressed in Escherichia coli AG100AX at pH 8.5 by fluorescence polarization assay. The gist of the method:
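Rhodamine 6G (1 μM) binding to purified DDM-solubilized His6-NorM, measured by steady-state fluorescence polarization across pH 5.8 to 8.5. Excitation 527 nm, emission 550 nm, 25°C, 5-min equilibration per titration point. KD fitted at each pH.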

The Kd is the concentration at which binding is half-saturated. One may read the MIC as the lowest concentration found to suppress growth. A high value points to weaker potency. For the compound `CC/N=c1\cc2oc3cc(NCC)c(C)cc3c(-c3ccccc3C(=O)OCC)c-2cc1C.Cl` [RHODAMINE 6G HYDROCHLORIDE], the Kd in test [1] turned out to be 3 µM; in [2], 3.4 µM; in [3] it was 3.6 µM; in test [5], 10.3 µM; in [7], 3 µM; in test [8], 2.5 µM. The compound also had a Kd in [10] of 2.6 µM. In addition, the values for the MIC against Escherichia coli [4], in the test with Escherichia coli [6] and in the test on Escherichia coli [9] were 12.5 mg/L, 12.5 mg/L and 3.12 mg/L, respectively.
